Compound activity as filed in PubChem.
PP5 inh: PP5 (human) phosphatase inhibition; hit rate 0.18% among 320,000; P53041; inhibition, % at 6.7 µM; purified PP5c, OMFP substrate fluorescence;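 active means inhibition above the campaign's mean inhibition across all tested compounds plus 3 SD, cut at about 9.5% in these data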
Target sequence (P53041 whole entry, looked up): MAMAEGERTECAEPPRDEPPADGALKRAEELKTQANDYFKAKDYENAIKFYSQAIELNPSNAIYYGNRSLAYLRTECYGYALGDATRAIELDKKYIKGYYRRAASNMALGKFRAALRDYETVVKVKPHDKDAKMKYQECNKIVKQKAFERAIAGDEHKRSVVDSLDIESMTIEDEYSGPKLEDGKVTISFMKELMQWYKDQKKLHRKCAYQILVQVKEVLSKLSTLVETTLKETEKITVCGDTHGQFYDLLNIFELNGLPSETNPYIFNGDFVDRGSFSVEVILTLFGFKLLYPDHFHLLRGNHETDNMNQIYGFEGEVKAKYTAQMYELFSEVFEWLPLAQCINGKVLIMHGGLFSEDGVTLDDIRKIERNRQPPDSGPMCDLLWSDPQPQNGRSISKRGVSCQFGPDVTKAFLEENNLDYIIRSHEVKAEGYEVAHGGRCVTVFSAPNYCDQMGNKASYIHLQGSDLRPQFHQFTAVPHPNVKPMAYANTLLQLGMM
UCH37 DUB inh: blocks the human deubiquitinase UCH37 | Q9Y5K5 | purified proteasome/UCH37, Ub-AMC cleavage fluorescence | inhibition, % (test concentration not listed) | hit rate 0.33% among 330,000 | AID 588478;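 active means mean inhibition over replicate wells above about 20%, limit read from the data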
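Material: Human UCH37 enzyme supplied as purified proteasome complex | Schedule: 30 min compound-proteasome preincubation then 25 min substrate reaction, room temperature | Detection: AMC fluorescence from Ub-AMC cleavage, excitation 355 nm, emission 460 nm | Benchmarks: Wells without proteasome as full block, compound-free enzyme plus substrate as uninhibited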
Fh CTSL1 inh: blocks F. hepatica cathepsin L1 in PFM18AAP counter-screen; recombinant F. hepatica cathepsin L1, Z-Leu-Arg-MCA fluorescence; inhibition, % at 5.96 µM; hit rate 0.49% among 300,000;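 active means inhibition above the mean of all tested compounds plus 3 SD, set per screening campaign, cut at about 17% in these data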
GSTO1 counter: GSTO1 inhibition, counter-screen for RBBP9 inhibitors; recombinant GSTO1, activity-based probe fluorescence polarization; inhibition, % at 5.96 µM; hit rate 1.1% among 300,000;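 active means inhibition above the campaign mean inhibition plus 3 SD, cut at about 35% in these data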
Apaf1 inhib: blocks human Apaf-1 apoptosome activity. O14727. reconstituted apoptosome caspase-3 activity, DEVD-Rh110 fluorescence. inhibition, % at 20 µM. hit rate 0.71% among 330,000. AID 489030; active means inhibition of at least 40% at 20 µM
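System: Apoptosome proteins | Medium: Hepes pH 7.5 with detergent and BSA | Also added: Cytochrome c trigger plus (Z-DEVD)2-Rh110 caspase-3 substrate | Incubation: 30 min compound preincubation, 50 min activation, room temperature | Detection: Rhodamine 110 fluorescence at Ex 480/Em 540 nm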
PAD4 FP inh: PAD4 (human) enzyme inhibition | recombinant PAD4, RCA probe fluorescence polarization | inhibition, % at 6.36 µM | hit rate 0.41% among 330,000 | AID 485272;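 active means percent inhibition above a cutoff equal to the mean of all tested compounds plus 3 SD, cut at about 15% in these data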
Hits are given with their value; n = inactive; x = no result shown. Only some compounds are listed: those with a hit (about 2% of all), similar ones and a draw of the others.

SMILES	PP5 inh	UCH37 DUB inh	Fh CTSL1 inh	GSTO1 counter	Apaf1 inhib	PAD4 FP inh
CC(C)CC(=O)Nc1cccc(-c2cn3ccsc3n2)c1	n	n	n	n	n	n
COc1ccccc1C=NNc1nc(C)cc(C)n1	x	n	x	x	x	x
COc1ccc(C(C)=NNC(=O)CNC(=O)c2ccco2)cc1	x	n	x	x	x	x
O=C(c1ccc2c(=O)n(Cc3ccccc3)c(=S)[nH]c2c1)N1CCOCC1	n	n	n	n	n	n
O=C(NN=Cc1ccc(OC2CSC2)cc1)c1ccc(CN2CCOCC2)cc1	x	n	x	x	x	x
CCOc1ccccc1CNC(=O)C1CCN(c2nnc(C)c3c(C)n(-c4ccc(C)cc4)nc23)CC1	n	x	n	n	41	n
Clc1cccc(OCCN2CCOCC2)c1	n	n	n	n	n	n
O=[N+]([O-])c1cc(C(F)(F)F)cc([N+](=O)[O-])c1NN=C1CCCCC1	n	n	n	37	n	n
O=C(Cc1ccc(Cl)cc1)N/N=C/c1cccc(O)c1	n	x	18	n	n	n
O=C(c1cc2cccc([N+](=O)[O-])c2oc1=O)N1CCOCC1	n	n	29.3	n	n	n
CN(C1=C(N2CCOCC2)C(=O)c2ccccc2C1=O)c1ccccc1	n	n	61.9	n	n	n
CCOC(=O)c1csc(NN=C2CCCc3ccccc32)n1	x	n	x	x	x	x
CC(O)C(O)C(O)C(O)C=NNC(=O)c1ccccc1 (configuration not stated)	x	n	x	x	x	x
O=C(NN=Cc1sc(=O)[nH]c1-[n+]1ccccc1)c1ccccc1[O-]	x	20	x	x	x	x
CC(=NNC(=O)c1ccccc1O)C1C(=O)c2ccccc2C1=O	x	20.9	x	x	x	x
Cc1ccc(C(=O)ON=Cc2c(N3CCOCC3)n(C)c3ccccc23)cc1	x	n	x	x	x	x
CC[n+]1ccccc1/C=C/c1ccc(N(C)C)cc1	x	20.8	x	x	x	x
COc1ccc(N(CC(=O)NN=Cc2ccc(-c3ccc([N+](=O)[O-])cc3)o2)S(=O)(=O)c2ccc(C)cc2)cc1Cl	x	n	x	x	x	x
Cn1c(=O)c2cc(S(=O)(=O)NC(Cc3ccccc3)C(=O)NCc3ccco3)ccc2n(C)c1=O (configuration not stated)	n	n	31.3	n	n	n
C#CCOCCOCCOCCNc1nc(N2CCN(C(=O)[C@H](CCCCN)n3cc(C(N)[C@H](C)CC)nn3)CC2)nc(N2CCN(C(=O)[C@H](CCC(=O)O)n3cc(C(N)[C@H](C)CC)nn3)CC2)n1 (some centres not stated)	n	n	n	n	n	n
CN(C)C(=NS(=O)(=O)c1ccc(F)cc1)c1ccccc1	x	n	x	x	x	x
COc1ccc(-c2cc(-c3c(O)c(OC)c4occc4c3OC)[nH]n2)cc1OC	n	n	n	n	n	n
COCCN1C(=O)N[C@@H](c2ccccc2)[C@@H](C(=O)OC)[C@H]1C	n	21.5	n	n	n	n
NC(=O)c1sc2nc3c(c(-c4ccco4)c2c1N)CCC3	n	n	n	n	n	n
CCCCCC(=O)NN=C(C)c1ccc(N2CCCCC2)cc1	x	n	x	x	x	x
SMILES	PP5 inh	UCH37 DUB inh	Fh CTSL1 inh	GSTO1 counter	Apaf1 inhib	PAD4 FP inh
CCN(CC)CCN(C(=O)CCS(=O)(=O)c1ccccc1)c1nc2cc3c(cc2s1)OCO3	n	n	75.7	n	n	n
CCOc1ccc(Nc2nc(N)nc(CSC(=S)N3CCOCC3)n2)cc1	n	n	17.9	n	n	n
O=C(O)c1[nH]c2ccccc2c1C(c1cc(Cl)cc([N+](=O)[O-])c1O)c1c(C(=O)O)[nH]c2ccccc12	n	n	n	73.8	n	n
CC(C)N=C(N)N=C(N)Nc1ccc(Cl)cc1	n	n	n	n	n	n
Cc1ccc(C)c(S(=O)(=O)Nc2cc(SCC(=O)O)c(O)c3ccccc23)c1	n	23.3	n	87.0	x	32.5
COc1ccc(-c2[nH]ncc2-c2ccc(Cl)cc2)c(O)c1	n	n	17	n	n	n
COc1ccc(C(=O)NN=C(C)c2ccc(NC(=O)Cc3ccccc3)cc2)c(OC)c1	x	n	x	x	x	x
CC(C(=O)NCC1CCCCC1)N1CCc2ccccc2C1 (configuration not stated)	n	n	n	n	n	n
OCCC1CN(Cc2cccn2-c2ccccn2)CCN1C1CCCCC1 (configuration not stated)	n	n	74.3	n	n	n
O=[N+]([O-])c1ccc(Sc2nc3ccccc3o2)c([N+](=O)[O-])c1	n	n	n	n	n	48.8
O=C(OCc1cnc(Cl)s1)c1ccccc1Cl	n	n	n	n	n	n
CCOc1ccc(C=NNC(=O)Nc2ccccc2)cc1	x	n	x	x	x	x
O=C(O)c1ccc(C=NNc2ccc(Cl)nn2)cc1	x	n	x	x	x	x
COc1ccc(C2/C(=C(/O)c3ccc4c(c3)CC(C)O4)C(=O)C(=O)N2CCCN2CCOCC2)cc1 (configuration not stated)	n	21	n	n	n	n
